Published values gathered from unrelated publications.
Compare with care: the assays were run in different laboratories.

O=C(Nc1cccc(B(O)O)c1)c1cccc(OCc2ccccc2)c1  Papp (PAMPA; 200 µM; 5 h; pH 7.4): 0.1 ×10⁻⁶ cm/s
O=C1[O][Pt]2([NH][C@@H]3CCCC[C@H]3[NH]2)[O]C1=O (relative stereo)  Papp (PAMPA; pH 6.8): 0.448 ×10⁻⁶ cm/s
COc1ccc(C[C@@H]2NC(=O)[C@@H](CC(C)C)NC(=O)CNC(=O)[C@H](CC(C)C)NC(=O)[C@@H](CC(C)C)NC(=O)[C@H]3CCCN3C2=O)cc1  Papp (PAMPA; 10 µM; 7 h): 9.1 ×10⁻⁶ cm/s
Cc1nc([C@@](C)(CC2CC2)NC(=O)c2cc(OCC(F)(F)F)c(C3CC3)cn2)no1  Papp (PAMPA): 2.44 ×10⁻⁶ cm/s
CN1CCN([C@@H](c2ccccc2)c2ccc(Cl)cc2)CC1  Papp (PAMPA): 1830 ×10⁻⁶ cm/s
O=c1cc(-c2ccc(O)cc2)oc2cc(O)cc(O)c12  Papp (PAMPA-BBB; 1 µM; 18 h): 13.9 ×10⁻⁶ cm/s
O=S(=O)(Nc1ccc2c(c1)B(O)OC2)c1ccc(Cl)cc1  Papp (PAMPA; 200 µM; 5 h; pH 7.4): 1.7 ×10⁻⁶ cm/s
CC[C@@H](C)[C@@H]1NC(=O)[C@@H](Cc2ccc(OC)cc2)NC(=O)CN(C)C(=O)[C@H]([C@H](C)CC)NC(=O)[C@@H](Cc2ccc(OC)cc2)NC(=O)CN(C)C1=O  Papp (PAMPA): 29 ×10⁻⁶ cm/s
COc1ccc(C[C@@H]2NC(=O)[C@@H](CC(C)C)NC(=O)[C@H](CCSC)NC(=O)[C@H](CC(C)C)NC(=O)[C@@H](CC(C)C)NC(=O)[C@H]3CCCN3C2=O)cc1  Papp (PAMPA; 10 µM; 7 h): 13 ×10⁻⁶ cm/s
N#Cc1ccc(COc2cccc(C(=O)Nc3ccc4c(c3)B(O)OC4)c2)cc1  Papp (PAMPA; 200 µM; 5 h; pH 7.4): 0.076 ×10⁻⁶ cm/s
COCCOCCOc1c(OC)cc2cc(C(=O)N3C[C@@H](CCl)c4c3cc(O)c3[nH]c(C(=O)OC)cc43)[nH]c2c1OC  Papp (PAMPA; 1 µM; 5 h; pH 7.4): 3.6 ×10⁻⁶ cm/s
Cn1c(=O)c2c(ncn2C)n(C)c1=O  Papp (PAMPA; 200 µM; 5 h; pH 7.4): 11.7 ×10⁻⁶ cm/s
NC(=O)[C@@H]1CC(F)(F)CN1C(=O)c1ccc(N2CC(F)(F)C2)c(OCC2CC2)n1  Papp (PAMPA): 5.23 ×10⁻⁶ cm/s
O=c1cc(-c2ccccc2)oc2c(O)c(O)ccc12  Papp (PAMPA-BBB; 1 µM; 18 h): 6.32 ×10⁻⁶ cm/s
O=C1NC(=O)C(c2ccccc2)(c2ccccc2)N1  Papp (PAMPA; 200 µM; 5 h; pH 7.4): 6.1 ×10⁻⁶ cm/s
